Three molecules from ChEMBL document CHEMBL2062463 (Bioorg Med Chem Lett, 2012) can be followed below.

The term pKd denotes the Kd on a negative log10 scale, so that one unit is a factor of ten. A higher pKd goes with a small Kd. As a reminder, the pIC50 is the negative decadic logarithm of the IC50, by convention in mol/L. A high value points to a low IC50. One may read the logD as lipophilicity at a set pH, counting ionised and neutral species. Higher therefore signals higher lipophilicity.

pIC50, pKd: −log10 of the molar value.

Data set [1] concerns the target Vascular endothelial growth factor receptor 2 (Homo sapiens, UniProt P35968). Kind of data set: Competitive inhibition of VEGFR2 by qPCR method. (In qPCR the cycle at which signal appears reflects the starting amount.)
A short description of data set [2]: Antiproliferative activity against human HAEC cells expressing VEGFR after 72 hrs by MTT assay. The data set is classed as functional, cell-based. In outline:
(§1)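 MTT reduction by mitochondrial enzyme as viability read-out in primary endothelial HAEC and cancer HT29 cells. IC50 is the concentration giving 50% inhibition of proliferation, taken from dose-response curves of percent proliferation plotted against compound concentration.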
(In general: Tetrazolium dyes change colour on reduction, which living cells bring about.)

For another data set, the system named is HT-29. In words: Antiproliferative activity against human HT-29 cells expressing VEGFR after 72 hrs by MTT assay. Format: functional, cell-based. As to conditions: HT-29, 72 h. In outline: as §1
The nature of data set [3]: Lipophilicity, log D of the compound in octanol and water at pH 7.4 by shake flask method. The data set is classed as physicochemical.
Another data set has as its system Serum. Kind of data set: Stability in human serum by HPLC analysis. Format: ADME, cell-free. In a few lines:
(§2)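 [125I]-labelled compound incubated in fresh human serum at 4 °C and 37 °C at several time intervals. Bound fraction estimated after ethanol precipitation-extraction of proteins. Supernatant analysed by HPLC for intact radiolabelled compound.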

A short description of data set [4]: Protein binding in human serum by HPLC analysis. The data set is classed as ADME, cell-free. As to conditions: read-out: PB (converted). In outline: as §2
Data set [5] is described as follows: Chemical stability of the compound in 1% tween-20 up to 24 hrs in dark. Format: physicochemical. In a few lines:
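Radiolabelled [125I] compound held in saline containing 1% Tween-20 at 37 °C in the dark for up to 24 h. Radiochemical stability checked over that period.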

Vascular endothelial growth factor receptor 2, sequence (P35968 whole entry): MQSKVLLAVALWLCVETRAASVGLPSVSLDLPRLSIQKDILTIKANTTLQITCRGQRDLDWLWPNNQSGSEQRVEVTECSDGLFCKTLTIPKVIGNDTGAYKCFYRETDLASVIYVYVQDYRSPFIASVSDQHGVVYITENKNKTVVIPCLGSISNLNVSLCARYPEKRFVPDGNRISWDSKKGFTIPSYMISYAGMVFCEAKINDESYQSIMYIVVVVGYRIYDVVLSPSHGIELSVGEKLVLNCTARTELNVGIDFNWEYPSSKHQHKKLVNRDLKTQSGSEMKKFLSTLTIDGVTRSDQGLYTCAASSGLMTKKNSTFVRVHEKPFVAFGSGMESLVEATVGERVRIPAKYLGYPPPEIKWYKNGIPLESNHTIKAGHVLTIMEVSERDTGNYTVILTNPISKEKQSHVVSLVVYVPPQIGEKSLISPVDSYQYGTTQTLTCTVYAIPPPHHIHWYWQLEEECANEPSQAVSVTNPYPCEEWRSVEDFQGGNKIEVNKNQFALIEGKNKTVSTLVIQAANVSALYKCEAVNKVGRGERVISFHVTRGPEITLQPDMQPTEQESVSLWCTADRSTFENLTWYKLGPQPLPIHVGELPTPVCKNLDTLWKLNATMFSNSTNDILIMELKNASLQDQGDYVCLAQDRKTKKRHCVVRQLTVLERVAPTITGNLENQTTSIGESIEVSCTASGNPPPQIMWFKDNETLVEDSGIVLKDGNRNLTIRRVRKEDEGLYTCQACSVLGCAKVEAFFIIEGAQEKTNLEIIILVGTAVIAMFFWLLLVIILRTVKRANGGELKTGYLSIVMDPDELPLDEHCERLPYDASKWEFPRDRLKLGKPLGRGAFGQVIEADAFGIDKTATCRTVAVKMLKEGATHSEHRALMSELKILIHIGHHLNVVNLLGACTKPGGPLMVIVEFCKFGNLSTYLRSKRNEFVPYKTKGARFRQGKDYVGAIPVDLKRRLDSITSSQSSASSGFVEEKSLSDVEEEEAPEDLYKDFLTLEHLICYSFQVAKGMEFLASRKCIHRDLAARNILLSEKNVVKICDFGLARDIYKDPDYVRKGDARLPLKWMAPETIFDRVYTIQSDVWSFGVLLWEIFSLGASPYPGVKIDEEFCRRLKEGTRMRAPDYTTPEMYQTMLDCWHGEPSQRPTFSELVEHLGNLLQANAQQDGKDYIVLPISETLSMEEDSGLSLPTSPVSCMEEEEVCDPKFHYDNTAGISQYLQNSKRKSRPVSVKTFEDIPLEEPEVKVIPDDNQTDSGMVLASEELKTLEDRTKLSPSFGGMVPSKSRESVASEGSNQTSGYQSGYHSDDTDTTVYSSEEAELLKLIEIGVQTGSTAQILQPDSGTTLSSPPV

`CCN(CC)CCNC(=O)c1c(C)[nH]c(/C=C2\C(=O)Nc3ccc(I)cc32)c1C` had a negative logarithm of the Kd (pKd) in data set [1] of 7.80. For the same molecule, the values for the pIC50 (in data set [2]; in the data set with HT-29) were 5.95 and 5.74, respectively.

For `CCN(CC)CCNC(=O)c1c(C)[nH]c(/C=C2\C(=O)Nc3ccc([125I])cc32)c1C`, the logD in data set [3] was determined as 2.25. In addition, the Stability result (in the data set with Serum; in data set [5]) was “Stable” throughout. Further, in data set [4], the fraction unbound is 0.95.

On to `CCN(CC)CCNC(=O)c1c(C)[nH]c(/C=C2\C(=O)Nc3ccc(F)cc32)c1C` [SUNITINIB], for which the pIC50 in data set [2] is 7.00; with HT-29 it was 6.48.
